Compound activity: PubChem, Sanford-Burnham Center for Chemical Genomics
Hits are enriched below; roughly 2.3% of the tested compounds scored in any of these assays.
STEP block – STEP phosphatase inhibitors, primary screen, biochemical, fluorescence intensity, uHTS; 0.25% of 360,000 active; inhibition, % at 20 µM; recombinant STEP, OMFP fluorogenic substrate; AID 588621, 2011; Tyrosine-protein phosphatase non-receptor type 5 (Homo sapiens), P54829;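 active = inhibition at 20 µM, scaled per plate between control wells, above about 37%, limit read from the data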
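System: STEP phosphatase, cell-free reaction; Buffer or medium: Bis-Tris pH 6.0 buffer with DTT, detergent; Incubation: 20 min at room temperature, dark; Measured by: fluorescence, 480/540 nm.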
SUMO1 PPI mod – modulators of SUMO1 protein-protein interactions, primary screen, biochemical, uHTS | Small ubiquitin-related modifier 1 (Homo sapiens), P63165 | SUMO1 binding to a labelled peptide, TR-FRET, 1 h | inhibition, % at 20 µM | 0.33% of 360,000 active | AID 602429, 2012; in the data active = inhibition above about 37%
Target sequence (P63165 whole entry, looked up): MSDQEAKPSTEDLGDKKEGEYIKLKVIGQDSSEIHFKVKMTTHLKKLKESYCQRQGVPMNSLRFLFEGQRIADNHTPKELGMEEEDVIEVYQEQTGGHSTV
Rpn11 block – Rpn11 (PSMD14) deubiquitinase inhibitors, primary screen, biochemical, fluorescence polarization, uHTS; AID 588493, 2011; 26S proteasome non-ATPase regulatory subunit 14 (Homo sapiens), O00487; inhibition, % at 20 µM; human 26S proteasome, Ub4-pepOG fluorescence polarization; 20S core pre-blocked with epoxomicin; 0.59% of 360,000 active;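 active = inhibition at 20 µM, scaled to each plate's controls, above about 33%, limit read from the data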
Scp1 inh – Scp-1 phosphatase inhibitors, primary screen, biochemical, colorimetric, uHTS; Recombinant Scp1, phosphopeptide, malachite green phosphate absorbance; inhibition, % at 20 µM; 0.88% of 340,000 active; AID 493091, 2011;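 active = inhibition above about 50% at 20 µM, limit read from the data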
Target sequence (Q9GZU7 76-261 limits assumed): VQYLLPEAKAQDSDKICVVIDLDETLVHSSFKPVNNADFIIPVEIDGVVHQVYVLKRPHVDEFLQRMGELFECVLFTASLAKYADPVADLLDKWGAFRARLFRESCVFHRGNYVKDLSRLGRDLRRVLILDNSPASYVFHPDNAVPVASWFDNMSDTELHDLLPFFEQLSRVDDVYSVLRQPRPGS
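Test system: SCP-1 phosphatase catalytic domain, residues 76-261; measured by: colorimetric phosphate reagent with accelerator and stabiliser, absorbance at 630 nm; timing: enzyme reaction 45 min at room temperature, colour 5 min, stabilisation 30 min; also added: Phosphorylated 17-residue peptide substrate; compound dosing: one concentration, 20 µM, with 1.0% DMSO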
DNMT1 block – human DNMT1 methyltransferase inhibitors, primary screen, biochemical, molecular beacon, fluorescence, HinP1I cleavage, uHTS; DNA (cytosine-5)-methyltransferase 1 (Homo sapiens), P26358; inhibition (reported as % activation of signal), % at 10 µM; 0.83% of 360,000 active; in the data active = inhibition above about 50%
LMPTP block – LMPTP phosphatase inhibitors, primary screen, biochemical, fluorescence intensity, uHTS; recombinant LMPTP-A, OMFP fluorogenic substrate; 0.22% of 360,000 active; inhibition, % at 20 µM;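 active = compounds that cut the enzyme signal by at least half of the control window in the single-dose screen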
Target sequence (P24666 whole entry, looked up): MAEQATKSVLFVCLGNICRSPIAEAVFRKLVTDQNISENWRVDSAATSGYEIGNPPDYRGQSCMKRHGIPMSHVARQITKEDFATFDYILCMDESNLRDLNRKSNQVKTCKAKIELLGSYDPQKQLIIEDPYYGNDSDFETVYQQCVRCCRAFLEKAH
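Assay system: LMPTP-A phosphatase enzyme | Input: 0.625 nM enzyme | Also added: Fluorogenic phosphatase substrate OMFP at 400 µM final | Compound dosing: One test concentration per compound, 20 µM, with 3% DMSO overall | Schedule: 50 min enzyme reaction at room temperature, protected from light | Signal: Fluorescence intensity | Benchmarks: no-enzyme and uninhibited controls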
Beacon interf DR – spectral interference with molecular beacon fluorescence, dose response, artefact control for DNMT1 inhibitor project, biochemical, fluorescent molecular beacon; shares compounds with DNMT1 block; spectral interference counter-screen; IC50, µM; 200 tested, under 10 active; call rule not given here
DNMT1 confirm – DNMT1 methyltransferase inhibitor retest, confirmation, biochemical, molecular beacon, fluorescence, single concentration; shares compounds with DNMT1 block; DNMT1 molecular beacon HinP1I cleavage; inhibition, % at 10 µM; 8% of 2,300 active; AID 602385, 2012;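 active = average inhibition of at least 30% in the single-concentration confirmation test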
Beacon interf – beacon fluorescence artifact counter-screen; 1% of 2,300 active; DNMT1 molecular beacon spectral interference counterscreen, fluorescence 485/520; activation (fluorescence interference), % at 10 µM; shares compounds with DNMT1 block;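 active = activation of at least 30% at 10 µM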;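 note: DNMT1 catalytic domain with a HinP1I cleavage step and a FAM/dabcyl DNA beacon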
Hits are given with their value; - = inactive; . = not tested or not shown.

SMILES | STEP block | SUMO1 PPI mod | Rpn11 block | Scp1 inh | DNMT1 block | LMPTP block | DNMT1 confirm | Beacon interf | others
COc1ccc(C2CC(c3ccccc3C(F)(F)F)=NN2c2ccc(S(N)(=O)=O)cc2)cc1 (centres undefined) | - | - | - | - | 65.1 | - | - | -
Cc1ccccc1C(=O)Nc1ccc2c(C#N)c3nc4ccccc4nc3n2c1 | - | - | - | 93.5 | 66.3 | - | - | -
CC(C(=O)Nc1ccc([N+](=O)[O-])cc1Cl)N1CCN(S(=O)(=O)c2cccs2)CC1 (centres undefined) | - | - | - | - | - | - | . | .
Cc1cc2cc(CNC(=O)Nc3ccc(Cl)c(Cl)c3)ccc2n1C | - | - | - | - | 57.5 | - | - | -
CCc1nc2sc3ccccc3c(=O)c2c(=O)n1Cc1ccco1 | - | - | - | - | 88 | 58 | - | -
COc1cccc(NC(=S)NCCC(c2ccccc2)c2ccccc2)c1 | - | - | - | - | 56 | - | - | -
COc1ccccc1-c1ccc(/C=C2/C=C(CC(C)C)OC2=O)o1 | - | - | - | - | - | - | . | .
Cn1ccsc1=NC(=O)c1ccc(S(C)(=O)=O)c([N+](=O)[O-])c1 | - | - | - | - | - | - | . | .
O=C(OCCc1cc2ccccc2c(=O)o1)c1ccc2c(c1)OCO2 | - | - | - | - | 71 | - | - | -
CCCCn1c(N)c(N(CCOC)C(=O)COC(=O)CCOc2ccccc2C)c(=O)[nH]c1=O | - | - | - | - | - | - | . | .
NS(=O)(=O)c1ccc(N/N=C/c2cn(-c3ccccc3)nc2-c2cccs2)cc1 | - | - | - | - | - | - | . | .
Clc1ccc(SCc2cc(Cl)nc(-c3ccccc3)n2)cc1 | - | - | - | - | - | - | . | .
O=C(Nc1ccc(N2CCCC2)cc1)c1ccccc1[N+](=O)[O-] | - | - | - | - | 69.5 | - | - | -
COc1ccc2nc(C)cc(SCC(=O)N/N=C/c3cccc4ccccc34)c2c1 | - | - | - | - | 53 | - | - | -
COc1ccccc1-c1nnc(NC(=O)c2ccc3c(c2)OCO3)s1 | - | - | - | - | 55 | - | - | -
Cc1cc2nc(-c3ccco3)c(Cc3ccccc3C(F)(F)F)n2c(C)c1Br | . | - | . | . | . | - | . | .
Cc1cccc2c(N=NC(=O)c3ccc(NS(=O)(=O)c4cccs4)cc3)c(O)[nH]c12 | - | - | - | - | 87.1 | - | - | -
CCCOC1CCCN(C(=O)c2cc(COc3ccc(F)c(F)c3)on2)C1 (centres undefined) | - | - | - | - | - | - | . | .
O=C(CCN1C(=O)/C(=C\C=C\c2ccccc2)SC1=S)Nc1ccccc1C(=O)O | - | - | - | - | 75.3 | - | - | -
CCn1c(SCC(=O)Nc2ccc(C)cc2)nnc1-c1ccccn1 | - | - | - | - | - | - | . | .
CCC(C)c1ccccc1N1CC(C(=O)Nc2cc(S(=O)(=O)N3CCOCC3)ccc2OC)CC1=O (centres undefined) | - | - | - | - | - | - | . | .
COc1cc(-c2nnc(COC(=O)c3cc(C)no3)o2)cc(OC)c1OC | - | - | - | - | - | - | . | .
Cc1cc(C)c(C(=O)Nn2c(C)nc3ccccc3c2=O)cc1C | - | - | - | - | - | - | . | .
CC(=O)c1ccc(NC(=O)CSc2ccc(-c3ccc(-n4cccn4)cc3)nn2)cc1 | - | - | - | - | 71.2 | - | - | -
CCCOc1ccc(Cc2nn3c(=O)/c(=C/c4ccco4)sc3nc2=O)cc1 | - | - | - | - | 86 | - | - | -
SMILES | STEP block | SUMO1 PPI mod | Rpn11 block | Scp1 inh | DNMT1 block | LMPTP block | DNMT1 confirm | Beacon interf | others
COc1ccc(Nc2ccc(OC)cc2)cc1 | - | - | - | - | 56 | - | - | -
CCOC(=O)C1=C(C)N=c2s/c(=C/c3ccc(OCC(=O)O)cc3)c(=O)n2C1c1ccc(F)cc1 (centres undefined) | - | - | - | - | - | - | . | .
CC(=O)c1ccc(C(=O)Nc2sc3c(c2C(N)=O)CCN(Cc2ccccc2)C3)cc1 | - | - | . | . | 84 | - | - | -
Cc1ccccc1CC(=O)NCCN1CCCCC1 | - | - | - | - | 79.6 | - | - | -
O=C(c1ccccc1)C1OC1C(=O)c1ccccc1 (centres undefined) | - | - | - | - | 50 | - | - | -
C=CCc1cccc2cc(C(=O)Nc3ccc(CC(=O)O)cc3)c(=O)oc12 | - | - | - | - | 80.5 | - | - | -
C=CCn1c(SCC(=O)NC(=O)NCc2ccco2)nc2sc(CC)cc2c1=O | - | - | - | - | 62 | - | - | -
Cc1ccc(C(=O)Nc2ccc3nc(C)sc3c2)s1 | - | - | - | - | - | - | . | .
FC(F)(F)c1ccc(Cl)c(Nc2nnc(-c3ccncc3)s2)c1 | - | - | - | . | - | - | . | .
O=C(NCCCN1CCN(c2ccccc2F)CC1)C1CCC(=O)N1C1CCCC1 (centres undefined) | - | - | - | - | - | - | . | .
O=C(CN1C(=O)c2ccccc2C1=O)OCC(=O)c1ccccc1 | - | - | - | - | - | - | . | .
O=[N+]([O-])c1cc(S(=O)(=O)Nc2ccccc2)ccc1NCc1ccccc1 | - | - | - | - | - | - | . | .
N#CCSc1nnc(-c2ccc(F)cc2)n1N | - | - | - | - | 92 | - | - | -
COc1ccc(Cc2nnc(NC(=O)c3ccco3)s2)cc1 | - | - | - | - | - | - | . | .
CCOC(=O)c1c(NC(=O)CSc2nnc(C)o2)sc(C)c1C | - | - | - | - | 59 | - | - | -
Cn1c(O)c(C2=c3ccccc3=NC2=O)[nH]c1=S | - | - | - | - | - | - | . | .
